From ChEMBL document CHEMBL4359883, “4(1H)-quinolone derivatives overcome acquired resistance to anti-microtubule agents by targeting the colchicine site of β-tubulin” (Eur J Med Chem, 2019)
pIC50: −log10 of the molar value. Activity calls are given as the source filed them. The calls are words filed in the database; no cut-off is given here.

Tests used:
[1] = system: A549; test: Antiproliferative activity against human A549 cells assessed as reduction in cell viability after 72 hrs by MTS assay; type: functional, cell-based; settings: A549, 72 h
Method in brief: (§1)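 Cells plated at 2000/well, cultured overnight, then exposed to a range of compound concentrations for 72 h. MTS reagent added for 1–4 h at 37 °C and absorbance read at 490 nm. Cultured in RPMI 1640 or DMEM with 10% heat-inactivated FBS under 5% CO2. Data are the mean of three determinations.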

[2] = Antiproliferative activity against human 82T cells assessed as reduction in cell viability after 72 hrs by MTS assay; type: functional, cell-based; method in brief: as §1
[3] = system: HT-29; test: Antiproliferative activity against human HT-29 cells assessed as reduction in cell viability after 72 hrs by MTS assay; type: functional, cell-based; settings: HT-29, 72 h; method in brief: as §1
[4] = system: COLO 205; test: Antiproliferative activity against human COLO205 cells assessed as reduction in cell viability after 72 hrs by MTS assay; type: functional, cell-based; settings: COLO 205, 72 h; method in brief: as §1
[5] = system: SW-620; test: Antiproliferative activity against human SW620 cells assessed as reduction in cell viability after 72 hrs by MTS assay; type: functional, cell-based; settings: SW-620, 72 h; method in brief: as §1
[6] = system: PC-3; test: Antiproliferative activity against human PC3 cells assessed as reduction in cell viability after 72 hrs by MTS assay; type: functional, cell-based; settings: PC-3, 72 h; method in brief: as §1
[7] = system: NCI-H1975; test: Antitumour activity against human NCI-H1975 cells xenografted in Balb/c mouse assessed as reduction in tumour size at 8 mg/kg, ip administered 3 times per week and measured on day 25 (reference value: 1749 +/- 234.5 mm3); type: functional
[8] = system: CL1-0; test: Induction of apoptosis in human CL1-0 cells assessed as cleaved caspase 3 expression at 20 nM by immunoblotting analysis; type: functional, cell-based; settings: TDE = time-dependent effect
[9] = system: NCI-H1975; test: Induction of apoptosis in human NCI-H1975 cells assessed as cleaved caspase 3 expression at 40 nM by immunoblotting analysis; type: functional, cell-based; settings: TDE = time-dependent effect
[10] = system: CL1-0; test: Induction of apoptosis in human CL1-0 cells assessed as bax protein expression after 24 hrs by immunoblotting analysis; type: functional, cell-based
[11] = system: NCI-H1975; test: Induction of apoptosis in human NCI-H1975 cells assessed as cleaved caspase 9 after 24 hrs by immunoblotting analysis; type: functional, cell-based
[12] = system: CL1-0; test: Induction of apoptosis in human CL1-0 cells assessed as caspase 8 activation at 20 to 40 nM after 24 hrs by immunoblotting analysis; type: functional, cell-based
[13] = system: CL1-0; test: Induction of mitotic arrest in human CL1-0 cells assessed as increase in cyclin B1 expression at 20 to 40 nM after 24 hrs by immunoblotting analysis; type: functional, cell-based
[14] = system: NCI-H1975; test: Induction of mitotic arrest in human NCI-H1975 cells assessed as increase in cyclin B1 expression at 40 to 80 nM after 24 hrs by immunoblotting analysis; type: functional, cell-based
[15] = system: NCI-H1975; test: Induction of mitotic arrest in human NCI-H1975 cells assessed as cyclin A at 40 to 80 nM after 24 hrs by immunoblotting analysis; type: functional, cell-based
[16] = target: Tubulin alpha (Homo sapiens) (UniProt P0DPH7+P68366+Q71U36+P68363+Q9BQE3+Q6PEY2+A6NHL2+Q9NY65); test: Induction of microtubule depolymerization in human CL1-0 cells assessed as increase in alpha tubulin soluble form by immunoblot analysis; type: cell-based
Method in brief: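 Lysate spun at 16,000 rpm for 15 min at room temperature. Soluble (monomer) and particulate (polymer) fractions immunoblotted for α-tubulin.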

[17] = target: T1, Tubulin (Homo sapiens) (UniProt P68371+Q9H4B7+P0DPH7+P68366+Q13509+Q71U36+P04350+Q3ZCM7+P07437+P68363+Q9BQE3+Q6PEY2+Q13885+Q9BVA1+Q9BUF5); test: Inhibition of microtubule polymerization in human NCI-H1975 cells at 40 nM after 1 hr followed by exposure to cold and measured at 5 to 60 mins immunofluorescence based assay; type: cell-based
Method in brief: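 H1975 cells pretreated with 40 nM for 1 h, held cold for 30 min, then returned to 37 °C for varying times. Fixed and stained for α-tubulin by immunofluorescence with DAPI counterstain, then imaged by confocal microscopy.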

[18] = target: Tubulin (Sus scrofa) (UniProt P02554+P02550); test: Inhibition of porcine tubulin polymerization assessed as inhibition of formation of microtubule asters in centrosome after 8 mins immunofluorescence assay; type: protein assay
Tubulin (Sus scrofa), sequence (P02550 whole entry, looked up): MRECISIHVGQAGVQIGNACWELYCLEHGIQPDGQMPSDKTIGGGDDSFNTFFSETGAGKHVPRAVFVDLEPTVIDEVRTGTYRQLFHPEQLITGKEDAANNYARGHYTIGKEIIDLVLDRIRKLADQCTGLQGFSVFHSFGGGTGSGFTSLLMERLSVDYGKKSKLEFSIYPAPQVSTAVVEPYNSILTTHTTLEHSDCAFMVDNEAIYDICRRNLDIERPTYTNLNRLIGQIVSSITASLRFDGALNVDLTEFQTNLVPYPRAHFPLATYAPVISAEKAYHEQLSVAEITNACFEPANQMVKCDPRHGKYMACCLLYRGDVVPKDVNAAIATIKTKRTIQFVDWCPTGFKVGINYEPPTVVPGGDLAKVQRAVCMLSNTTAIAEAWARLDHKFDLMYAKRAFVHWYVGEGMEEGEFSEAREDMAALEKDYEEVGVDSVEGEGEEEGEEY
Tubulin (Sus scrofa), sequence (P02554 whole entry, looked up): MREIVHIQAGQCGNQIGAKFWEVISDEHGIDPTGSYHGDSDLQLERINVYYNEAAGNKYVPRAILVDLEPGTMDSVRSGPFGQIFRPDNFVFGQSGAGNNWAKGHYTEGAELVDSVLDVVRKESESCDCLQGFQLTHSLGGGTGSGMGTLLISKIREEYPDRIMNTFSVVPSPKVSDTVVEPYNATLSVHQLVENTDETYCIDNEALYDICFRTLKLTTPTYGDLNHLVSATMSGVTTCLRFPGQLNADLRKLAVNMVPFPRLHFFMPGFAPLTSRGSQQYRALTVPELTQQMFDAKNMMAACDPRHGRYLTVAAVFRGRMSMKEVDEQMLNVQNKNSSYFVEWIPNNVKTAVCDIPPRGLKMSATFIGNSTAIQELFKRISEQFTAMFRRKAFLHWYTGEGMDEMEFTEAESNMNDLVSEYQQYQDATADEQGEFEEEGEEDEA
Method in brief: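 Purified centrosomes incubated with compound, then with porcine tubulin in 80 mM PIPES, 1 mM MgCl2, 1 mM EGTA, 1 mM GTP, pH 6.8 for 8 min at 37 °C. Asters fixed in 1% glutaraldehyde and stained for α-tubulin. Fiber length measured on 20 asters per group; mean ± SD.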

[19] = target: T1, Tubulin (Homo sapiens); test: Inhibition of microtubule polymerization in human NCI-H1975 cells at 25 nM after 6 hr followed by DAPI staining based confocal microscopic analysis; type: cell-based
Method in brief: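 Cells exposed for 6 h, fixed in 3.7% paraformaldehyde, permeabilized with 0.1% Triton X-100. Stained with anti-α-tubulin (1:1000) overnight at 4 °C, FITC secondary 1 h at 37 °C, nuclei counterstained with DAPI. Imaged by confocal laser scanning microscopy.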

[20] = Toxicity in Balb/c mouse xenografted with human NCI-H1975 cells assessed as effect on body mass at 4 to 8 mg/kg, ip administered 3 times per week for 21 days; type: organism-based; settings: in vivo, 504 h
Method in brief: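 H1975 tumors grown in right flank of 6-week-old BALB/c nude mice; after establishment, 4 or 8 mg/kg compound dissolved in DMSO, or DMSO alone, given intraperitoneally three times a week. Body mass taken before each dose.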

[21] = system: MDA-MB-231; test: Antitumour activity against human MDA-MB-231 cells xenografted in Balb/c mouse assessed as tumour size at 4 mg/kg, ip administered three times per week and measured on day 35 (reference value: 218 +/- 20.9 mm3); type: functional
Method in brief: (§2)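 MDA-MB-231 tumours established in the right flank of 6-week-old BALB/c nude mice. Compound dissolved in DMSO was given ip three times weekly, with a DMSO vehicle group. Tumour volume calculated as 0.5W²L, measured before each dose and compared on day 35.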

[22] = system: MDA-MB-231; test: Antitumour activity against human MDA-MB-231 cells xenografted in Balb/c mouse assessed as […] at 8 mg/kg, ip administered three times per week and measured on day 35 (reference value: 218 +/- 20.9 mm3); type: functional; method in brief: as §2
[23] = target: ATP-dependent translocase ABCB1 (Homo sapiens, UniProt P08183); test: Inhibition of P-gp efflux in human KBtax cells at 30 to 120 nM after 1 hr by flow cytometry; type: cell-based
ATP-dependent translocase ABCB1, sequence (P08183 whole entry): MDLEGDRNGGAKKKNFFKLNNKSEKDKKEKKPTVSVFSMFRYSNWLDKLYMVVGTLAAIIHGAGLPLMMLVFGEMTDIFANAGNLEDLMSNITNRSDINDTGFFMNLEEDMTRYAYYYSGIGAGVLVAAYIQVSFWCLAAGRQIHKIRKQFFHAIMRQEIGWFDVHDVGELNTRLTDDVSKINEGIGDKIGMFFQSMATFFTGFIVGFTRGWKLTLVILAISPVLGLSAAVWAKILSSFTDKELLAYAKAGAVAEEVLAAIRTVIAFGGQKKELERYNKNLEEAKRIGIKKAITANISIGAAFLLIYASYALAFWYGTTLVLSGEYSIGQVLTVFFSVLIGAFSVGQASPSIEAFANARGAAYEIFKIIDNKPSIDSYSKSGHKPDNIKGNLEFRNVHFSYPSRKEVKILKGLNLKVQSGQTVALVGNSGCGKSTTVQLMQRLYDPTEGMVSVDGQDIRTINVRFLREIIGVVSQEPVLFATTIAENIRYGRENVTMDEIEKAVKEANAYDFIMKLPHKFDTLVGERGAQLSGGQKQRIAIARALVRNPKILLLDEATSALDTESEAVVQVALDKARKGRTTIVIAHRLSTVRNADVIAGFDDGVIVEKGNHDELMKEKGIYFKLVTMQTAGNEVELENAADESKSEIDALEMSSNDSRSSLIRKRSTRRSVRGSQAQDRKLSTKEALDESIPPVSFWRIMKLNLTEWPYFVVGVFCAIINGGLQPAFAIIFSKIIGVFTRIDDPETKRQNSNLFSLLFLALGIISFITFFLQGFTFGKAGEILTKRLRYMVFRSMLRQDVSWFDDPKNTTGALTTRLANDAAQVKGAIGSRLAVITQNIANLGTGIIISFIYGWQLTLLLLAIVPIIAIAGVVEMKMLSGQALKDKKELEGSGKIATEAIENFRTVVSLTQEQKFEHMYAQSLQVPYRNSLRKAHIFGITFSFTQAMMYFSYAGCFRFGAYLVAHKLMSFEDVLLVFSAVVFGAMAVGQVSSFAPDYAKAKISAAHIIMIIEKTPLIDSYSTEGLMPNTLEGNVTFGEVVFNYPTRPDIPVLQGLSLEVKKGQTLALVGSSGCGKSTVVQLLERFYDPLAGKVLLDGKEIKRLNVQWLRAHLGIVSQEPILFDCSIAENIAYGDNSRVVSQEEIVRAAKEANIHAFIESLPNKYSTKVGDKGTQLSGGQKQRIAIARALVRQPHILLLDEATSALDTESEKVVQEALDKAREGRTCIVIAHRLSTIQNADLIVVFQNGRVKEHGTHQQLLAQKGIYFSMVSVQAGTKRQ
Method in brief: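 KBtax cells (2.5×10^5 per test) loaded with rhodamine in cold medium on ice for 1 h. Then resuspended in 37 °C medium with compound and held 1 h at 37 °C for efflux. Retained fluorescence measured by flow cytometry; verapamil used as P-gp inhibitor reference.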

[24] = organism: Homo sapiens; test: Induction of mitotic arrest in human KBtax cells assessed as increase in cyclin-B1 expression at 30 to 60 nM after 24 hrs by immunoblotting analysis; type: functional, cell-based

For `CCOC(=O)c1ccc2nc(-c3ccccc3)cc(O)c2c1`, the pIC50 [1] was 7.70, the pIC50 [2] was 7.46 and the pIC50 [3] was 7.32. The pIC50 [4] was 7.24, the pIC50 [5] was 7.46 and the pIC50 [6] was 7.35. For the same molecule, the Activity [7] was 587.2 mm3, the Activity [8] was “Tde” and the Activity [9] was “Tde”. For the same molecule, the Activity [10] was “Dose-dependent effect”, the Activity [11] was “Dose-dependent effect” and the Activity [12] was “inactive”. For the same molecule, the Activity [13] was “Active”, the Activity [14] was “Active” and the Activity [15] was “inactive”. For the same molecule, the Activity [16] was “Active”, the Activity [17] was “Active” and the inhibition [18] was “Active”.

In the case of `CCOC(=O)c1ccc2[nH]c(-c3cccc(F)c3)cc(=O)c2c1`, the inhibition [19] was “Active”, the Activity [20] was “Non-Toxic” and the Activity [21] was 105 mm3. The Activity [22] was 73.6 mm3, the “inhibition (INH)” value [23] was “Not Active” and the Activity [24] was “Active”.
